Measurements published in ChEMBL document CHEMBL5316375, “Discovery of Novel, Selective Prostaglandin EP4 Receptor Antagonists with Efficacy in Cancer Models” (ACS Med Chem Lett, 2023).

Experiments:
[1] = test system: CT26; test: Antitumor activity against mouse CT26 cells allografted in BALB/c mouse assessed as mean tumor volume at 300 mg/kg, po qd administered for 21 days starting from day 8 post tumor implantation measured once for every 2 or 3 days (reference value: 2036.95 +/- 333.12 mm3); assay type: functional; details: time 21 day
Method in brief: (§1)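 CT-26 tumors in BALB/c mice (n = 6/group) dosed orally once daily from day 8 after implantation until day 21, in vehicle 0.5% carboxymethylcellulose sodium. Groups: vehicle, capecitabine 300 mg/kg alone, or capecitabine 300 mg/kg plus EP4 antagonist at 75 or 150 mg/kg. Tumor volume, TGI versus vehicle, body weight and tumor weight were recorded, with Dunnett's test.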

[2] = Toxicity in BALB/c mouse allografted with CT26 cells assessed as effect on body weight at 300 mg/kg, po administered daily for 21 days and measured every 2 to 3 days; assay type: organism-based; details: in vivo, 504 h, time 21 day; method in brief: as §1
[3] = test system: CT26; test: Antitumor activity against mouse CT26 cells allografted in BALB/c mouse assessed as tumor growth inhibition at 300 mg/kg, po qd administered for 21 days starting from day 8 post tumor implantation measured once for every 2 or 3 days relative to control; assay type: functional; details: CT26, 504 h, time 21 day, read-out: TGI; method in brief: as §1
[4] = molecular target: T1, Prostaglandin E2 receptor EP2 subtype (Homo sapiens, UniProt P43116); test: Displacement of [3H]-PGE2 from EP2 receptor membrane (unknown origin) measured after 2 hrs by Microscint-O scintillation counting analysis; assay type: cell membranes
T1 sequence (P43116 whole entry): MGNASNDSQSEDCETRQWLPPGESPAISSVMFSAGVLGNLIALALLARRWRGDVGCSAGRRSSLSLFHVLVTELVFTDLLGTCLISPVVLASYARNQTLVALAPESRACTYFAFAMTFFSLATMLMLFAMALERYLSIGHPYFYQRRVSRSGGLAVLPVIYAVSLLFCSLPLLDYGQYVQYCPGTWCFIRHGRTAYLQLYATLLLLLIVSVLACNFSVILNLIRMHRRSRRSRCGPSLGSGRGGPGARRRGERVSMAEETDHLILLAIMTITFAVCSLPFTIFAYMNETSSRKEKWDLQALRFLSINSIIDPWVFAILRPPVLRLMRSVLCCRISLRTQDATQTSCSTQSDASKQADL

[5] = molecular target: T2, Prostaglandin E2 receptor EP3 subtype (Homo sapiens, UniProt P43115); test: Displacement of [3H]-PGE2 from EP3 receptor membrane (unknown origin) measured after 2 hrs by Microscint-O scintillation counting analysis; assay type: cell membranes
T2 sequence (P43115 whole entry): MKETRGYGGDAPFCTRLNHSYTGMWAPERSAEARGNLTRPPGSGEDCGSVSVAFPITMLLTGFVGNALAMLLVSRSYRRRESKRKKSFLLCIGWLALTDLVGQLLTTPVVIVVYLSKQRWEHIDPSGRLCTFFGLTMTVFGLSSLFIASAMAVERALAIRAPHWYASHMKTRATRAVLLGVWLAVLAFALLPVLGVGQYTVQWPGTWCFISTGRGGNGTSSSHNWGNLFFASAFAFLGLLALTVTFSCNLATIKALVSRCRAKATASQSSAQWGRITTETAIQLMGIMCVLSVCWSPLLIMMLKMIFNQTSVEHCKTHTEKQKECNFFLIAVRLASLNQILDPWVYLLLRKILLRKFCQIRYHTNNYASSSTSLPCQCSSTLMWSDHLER

[6] = molecular target: T3, Prostaglandin E2 receptor EP1 subtype (Homo sapiens, UniProt P34995); test: Displacement of [3H]-PGE2 from EP1 receptor membrane (unknown origin) measured after 2 hrs by Microscint-O scintillation counting analysis; assay type: cell membranes
T3 sequence (P34995 whole entry): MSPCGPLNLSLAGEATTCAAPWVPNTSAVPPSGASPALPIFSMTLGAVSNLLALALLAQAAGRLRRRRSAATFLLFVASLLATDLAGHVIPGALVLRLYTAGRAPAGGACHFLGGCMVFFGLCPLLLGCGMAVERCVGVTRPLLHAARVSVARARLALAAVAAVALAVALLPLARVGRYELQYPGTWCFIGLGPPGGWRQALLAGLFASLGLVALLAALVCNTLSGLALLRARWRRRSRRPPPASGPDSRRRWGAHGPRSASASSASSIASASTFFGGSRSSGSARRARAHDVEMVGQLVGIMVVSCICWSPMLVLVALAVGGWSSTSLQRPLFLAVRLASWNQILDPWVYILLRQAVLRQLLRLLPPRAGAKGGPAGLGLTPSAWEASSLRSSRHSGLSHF

[7] = molecular target: Prostaglandin E2 receptor EP4 subtype (Homo sapiens, UniProt P35408); test: Antagonist activity at human EP4 receptor overexpressed in HEK293 cells assessed as inhibition of PGE2-induced cAMP formation preincubated for 15 mins followed by PGE addition and measured after 30 mins by Eu-cAMP tracer based assay; assay type: functional, cell-based
Prostaglandin E2 receptor EP4 subtype, sequence (P35408 whole entry): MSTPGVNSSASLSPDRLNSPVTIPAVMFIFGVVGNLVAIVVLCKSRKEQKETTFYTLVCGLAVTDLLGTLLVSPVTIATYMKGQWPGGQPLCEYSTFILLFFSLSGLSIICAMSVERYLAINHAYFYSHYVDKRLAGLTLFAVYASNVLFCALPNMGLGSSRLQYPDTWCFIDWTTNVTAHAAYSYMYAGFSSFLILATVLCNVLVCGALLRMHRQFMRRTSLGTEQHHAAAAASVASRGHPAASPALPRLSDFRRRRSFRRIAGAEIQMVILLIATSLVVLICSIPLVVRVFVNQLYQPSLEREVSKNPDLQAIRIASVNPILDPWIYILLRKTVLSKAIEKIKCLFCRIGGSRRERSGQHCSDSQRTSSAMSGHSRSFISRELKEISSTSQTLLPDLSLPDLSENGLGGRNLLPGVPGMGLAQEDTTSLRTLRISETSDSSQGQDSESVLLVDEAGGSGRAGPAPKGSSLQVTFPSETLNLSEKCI

[8] = test system: CT26; test: Antitumor activity against mouse CT26 cells allografted in BALB/c mouse assessed as mean tumor volume at 150 mg/kg, po qd administered every day for 11 days measured for every 2 or 3 days (reference value: 2145.58 +/- 152.9 mm3); assay type: functional; details: time 11 day
Method in brief: (§2)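 CT-26 tumors in BALB/c mice grown to 100–200 mm3, then animals randomized (n = 6/group). Dosing was oral, once daily for 11 days, in vehicle 0.5% carboxymethylcellulose sodium in PBS. Groups: vehicle, 75 or 150 mg/kg, or E7046 150 mg/kg. Tumor volume, TGI versus vehicle, body weight and day-11 tumor weight were recorded, with Dunnett's test versus vehicle.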

[9] = test system: CT26; test: Antitumor activity against mouse CT26 cells allografted in BALB/c mouse assessed as tumor growth inhibition at 150 mg/kg, po qd administered every day for 11 days measured for every 2 or 3 days relative to control; assay type: functional; details: CT26, 264 h, time 11 day, read-out: TGI; method in brief: as §2
[10] = molecular target: T2, Prostaglandin E2 receptor EP3 subtype; test: Antagonist activity at EP3 receptor (unknown origin)
[11] = Volume of distribution at steady state in Sprague-Dawley rat at 1 mg/kg, iv; assay type: ADME, organism-based; details: in vivo, read-out: Vdss
[12] = Microsomal stability in human liver microsomes assessed as half life at 1 uM measured for 60 mins by LC-MS/MS analysis; assay type: ADME, Microsome
[13] = Half life in Sprague-Dawley rat at 1 mg/kg, iv; assay type: ADME, organism-based; details: in vivo
[14] = AUC (0 to t) in Sprague-Dawley rat at 1 mg/kg, iv; assay type: ADME, organism-based; parameters: dose 1 mg/kg, route iv; details: in vivo
[15] = molecular target: Voltage-gated inwardly rectifying potassium channel KCNH2 (Homo sapiens, UniProt Q12809); test: Inhibition of hERG; assay type: toxicity
Voltage-gated inwardly rectifying potassium channel KCNH2, sequence (Q12809 whole entry): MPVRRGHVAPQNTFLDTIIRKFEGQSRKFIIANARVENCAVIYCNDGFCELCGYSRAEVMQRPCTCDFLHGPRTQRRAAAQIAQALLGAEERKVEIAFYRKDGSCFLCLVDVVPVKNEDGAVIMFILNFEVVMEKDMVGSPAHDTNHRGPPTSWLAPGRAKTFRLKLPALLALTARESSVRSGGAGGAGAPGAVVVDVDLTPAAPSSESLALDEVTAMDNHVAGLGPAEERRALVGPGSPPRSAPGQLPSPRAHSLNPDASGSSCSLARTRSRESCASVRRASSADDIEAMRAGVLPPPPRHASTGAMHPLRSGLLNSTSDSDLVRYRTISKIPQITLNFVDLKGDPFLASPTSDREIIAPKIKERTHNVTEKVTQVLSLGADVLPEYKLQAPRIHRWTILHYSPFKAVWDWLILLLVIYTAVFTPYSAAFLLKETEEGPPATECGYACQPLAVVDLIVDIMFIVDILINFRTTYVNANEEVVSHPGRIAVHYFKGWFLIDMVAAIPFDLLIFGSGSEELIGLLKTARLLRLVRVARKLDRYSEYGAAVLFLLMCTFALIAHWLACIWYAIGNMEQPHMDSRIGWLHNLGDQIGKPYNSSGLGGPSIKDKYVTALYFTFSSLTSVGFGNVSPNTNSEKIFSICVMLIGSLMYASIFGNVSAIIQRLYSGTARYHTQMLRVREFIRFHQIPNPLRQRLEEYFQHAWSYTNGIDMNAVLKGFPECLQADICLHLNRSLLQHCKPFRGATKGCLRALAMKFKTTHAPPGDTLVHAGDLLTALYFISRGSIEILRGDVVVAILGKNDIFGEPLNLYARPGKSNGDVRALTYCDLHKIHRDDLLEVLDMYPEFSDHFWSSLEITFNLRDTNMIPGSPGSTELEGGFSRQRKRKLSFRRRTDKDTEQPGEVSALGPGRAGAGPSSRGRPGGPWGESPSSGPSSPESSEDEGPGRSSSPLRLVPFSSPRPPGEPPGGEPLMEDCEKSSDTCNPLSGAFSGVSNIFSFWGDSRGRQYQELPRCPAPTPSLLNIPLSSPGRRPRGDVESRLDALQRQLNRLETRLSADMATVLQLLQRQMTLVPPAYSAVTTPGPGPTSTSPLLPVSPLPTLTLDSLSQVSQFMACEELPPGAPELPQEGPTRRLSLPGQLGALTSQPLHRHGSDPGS

[16] = Microsomal stability in mouse liver microsomes assessed as half life at 1 uM measured for 60 mins by LC-MS/MS analysis; assay type: ADME, Microsome
[17] = AUC (0 to t) in Sprague-Dawley rat at 10 mg/kg, po; assay type: ADME, organism-based; parameters: dose 10 mg/kg, route po; details: in vivo
[18] = Plasma protein binding in human at 1 uM incubated for 6 hrs by LC-MS/MS analysis; assay type: ADME, cell-free
[19] = Microsomal stability in rat liver microsomes assessed as half life at 1 uM measured for 60 mins by LC-MS/MS analysis; assay type: ADME, Microsome
[20] = Half life in Sprague-Dawley rat at 10 mg/kg, po; assay type: ADME, organism-based; details: in vivo
[21] = Cmax in Sprague-Dawley rat at 1 mg/kg, iv; assay type: ADME, organism-based; parameters: dose 1 mg/kg, route iv; details: in vivo
[22] = Cmax in Sprague-Dawley rat at 10 mg/kg, po; assay type: ADME, organism-based; parameters: dose 10 mg/kg, route po; details: in vivo
[23] = Tmax at Sprague-Dawley rat at 10 mg/kg, po; assay type: ADME, organism-based; details: in vivo
[24] = Plasma protein binding in rat assessed as parent compound remaining at 1 uM incubated for 6 hrs by LC-MS/MS analysis; assay type: ADME, cell-free
[25] = Plasma protein binding in human assessed as parent compound remaining at 1 uM incubated for 6 hrs by LC-MS/MS analysis; assay type: ADME, cell-free
[26] = Toxicity in BALB/c mouse allografted with CT26 cells assessed as reduction in body weight at 75 to 150 mg/kg, po administered daily for 21 days and measured every 2 to 3 days in presence of 300 mg/kg capecitabine; assay type: organism-based; details: in vivo, 504 h, dose 75-150 mg/kg, time 21 day; method in brief: as §1
[27] = AUC (0 to infinity) in Sprague-Dawley rat at 10 mg/kg, po; assay type: ADME, organism-based; parameters: dose 10 mg/kg, route po; details: in vivo
[28] = molecular target: T3, Prostaglandin E2 receptor EP1 subtype; test: Antagonist activity at EP1 receptor (unknown origin)
[29] = Plasma protein binding in mouse at 1 uM incubated for 6 hrs by LC-MS/MS analysis; assay type: ADME, cell-free
[30] = AUC (0 to infinity) in Sprague-Dawley rat at 1 mg/kg, iv; assay type: ADME, organism-based; parameters: dose 1 mg/kg, route iv; details: in vivo
[31] = molecular target: T1, Prostaglandin E2 receptor EP2 subtype; test: Antagonist activity at EP2 receptor (unknown origin)
[32] = Plasma protein binding in mouse assessed as parent compound remaining at 1 uM incubated for 6 hrs by LC-MS/MS analysis; assay type: ADME, cell-free
[33] = Plasma protein binding in rat at 1 uM incubated for 6 hrs by LC-MS/MS analysis; assay type: ADME, cell-free
[34] = Clearance in Sprague-Dawley rat at 1 mg/kg, iv; assay type: ADME, organism-based; details: in vivo
[35] = Oral bioavailability in Sprague-Dawley rat at 10 mg/kg; assay type: ADME, organism-based; details: in vivo
[36] = Toxicity in BALB/c mouse allografted with CT26 cells assessed as body weight loss at 75 to 150 mg/kg, po qd administered for 11 days and measured every 2 to 3 days; assay type: organism-based; details: in vivo, 264 h, dose 75-150 mg/kg, time 11 day; method in brief: as §2

With CCCCCOC(=O)Nc1nc(=O)n([C@@H]2O[C@H](C)[C@@H](O)[C@H]2O)cc1F [CAPECITABINE] the Activity [1] was 707.13 mm3, the Activity [2] was “Non-Toxic” and the inhibition in vivo at 300 mg/kg [3] was 67.9%.
For Cn1c(C(=O)NC2(c3ccc(C(=O)O)cc3)CC2)c(Nc2cccc(C(F)(F)F)c2)c2ccccc21, the Ki [4] was greater than 8.8 µM, the Ki [5] was greater than 6.4 µM and the Ki [6] was greater than 9.6 µM.
Compound C[C@H](NC(=O)c1c(Nc2cccc(C(F)(F)F)c2)c2ccccc2n1C)c1ccc(C(N)=O)cc1 has an IC50 [7] greater than 10 µM.
With C[C@H](NC(=O)c1c(C(F)F)nn(C)c1Oc1cccc(C(F)(F)F)c1)c1ccc(C(=O)O)cc1 [PALUPIPRANT] the Activity [8] was 1619.76 mm3 and the inhibition in vivo at 150 mg/kg [9] was 25.9%.
With COc1ccc(Br)cc1S(=O)(=O)NC(=O)/C=C/c1ccccc1Cc1ccc2ccccc2c1 the IC50 [10] was 0.033 µM.
C[C@H](NC(=O)c1c(Nc2cccc(C(F)(F)F)c2)c2ccccc2n1C)c1ccc(C(=O)O)cc1 gave a Vd [11] of 0.41 L/kg, a half-life at 1 µM [12] of 0.404 h and a half-life [13] of 1.4 h. It also gave an AUC(0-t) [14] of 3380 ng·h/mL, a Ki [4] greater than 8.8 µM and an IC50 [15] greater than 40 µM. It also gave a half-life at 1 µM [16] of 1.64 h, an AUC(0-t) [17] of 25700 ng·h/mL and a PPB [18] of 99.68%. The half-life at 1 µM [19] was 4.33 h, the half-life [20] was 2.7 h and the Cmax [21] was 4630 ng/mL. It also gave a Cmax [22] of 8240 ng/mL, a Tmax [23] of 0.5 h and a residual activity [24] of 88.79%. The residual activity [25] was 83.02%, the Ki [5] was greater than 6.4 µM and the Activity [26] was “Non-Toxic”. The IC50 [10] was greater than 10 µM, the AUC(0-inf) [27] was 25700 ng·h/mL and the IC50 [28] was greater than 10 µM. The PPB [29] was 99.66%, the AUC(0-inf) [30] was 3420 ng·h/mL and the IC50 [31] was greater than 10 µM. It also gave a residual activity [32] of 70.47%, a PPB [33] of 99.73% and a clearance [34] of 4.95 mL/min/kg. The Ki [6] was greater than 9.6 µM, the bioavailability [35] was 76.1% and the Activity [36] was “Non-Toxic”.
